Assay outcomes from PubChem.
Rows were chosen to be rich in hits. Some 1.9% of all compounds tested hit in one or more screens of this group.
sPLA2-III inh: human group III sPLA2 inhibitors, primary screen, biochemical, QFRET, BODIPY PC-A2 liposome substrate. inhibition, % at 12.2 µM. QFRET BODIPY PC-A2 liposome hydrolysis, fluorescence. hit rate 0.56% among 370,000. AID 743126, 2013. Group 3 secretory phospholipase A2 (Homo sapiens), Q9NZ20;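 active means inhibition above mean plus 3 SD of compounds lying within the high and low control bounds, cut at about 19% in these data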
PLCb3 inh: human PLC-beta3 inhibitors, primary screen, biochemical, fluorescence. inhibition, % at 12.2 µM. AID 720704, 2013. Purified PLC-beta3, fluorogenic substrate. 1-phosphatidylinositol 4,5-bisphosphate phosphodiesterase beta-3 (Homo sapiens), Q01970. hit rate 0.18% among 370,000; in the data active means inhibition above about 11%
Target sequence (Q01970 whole entry, looked up): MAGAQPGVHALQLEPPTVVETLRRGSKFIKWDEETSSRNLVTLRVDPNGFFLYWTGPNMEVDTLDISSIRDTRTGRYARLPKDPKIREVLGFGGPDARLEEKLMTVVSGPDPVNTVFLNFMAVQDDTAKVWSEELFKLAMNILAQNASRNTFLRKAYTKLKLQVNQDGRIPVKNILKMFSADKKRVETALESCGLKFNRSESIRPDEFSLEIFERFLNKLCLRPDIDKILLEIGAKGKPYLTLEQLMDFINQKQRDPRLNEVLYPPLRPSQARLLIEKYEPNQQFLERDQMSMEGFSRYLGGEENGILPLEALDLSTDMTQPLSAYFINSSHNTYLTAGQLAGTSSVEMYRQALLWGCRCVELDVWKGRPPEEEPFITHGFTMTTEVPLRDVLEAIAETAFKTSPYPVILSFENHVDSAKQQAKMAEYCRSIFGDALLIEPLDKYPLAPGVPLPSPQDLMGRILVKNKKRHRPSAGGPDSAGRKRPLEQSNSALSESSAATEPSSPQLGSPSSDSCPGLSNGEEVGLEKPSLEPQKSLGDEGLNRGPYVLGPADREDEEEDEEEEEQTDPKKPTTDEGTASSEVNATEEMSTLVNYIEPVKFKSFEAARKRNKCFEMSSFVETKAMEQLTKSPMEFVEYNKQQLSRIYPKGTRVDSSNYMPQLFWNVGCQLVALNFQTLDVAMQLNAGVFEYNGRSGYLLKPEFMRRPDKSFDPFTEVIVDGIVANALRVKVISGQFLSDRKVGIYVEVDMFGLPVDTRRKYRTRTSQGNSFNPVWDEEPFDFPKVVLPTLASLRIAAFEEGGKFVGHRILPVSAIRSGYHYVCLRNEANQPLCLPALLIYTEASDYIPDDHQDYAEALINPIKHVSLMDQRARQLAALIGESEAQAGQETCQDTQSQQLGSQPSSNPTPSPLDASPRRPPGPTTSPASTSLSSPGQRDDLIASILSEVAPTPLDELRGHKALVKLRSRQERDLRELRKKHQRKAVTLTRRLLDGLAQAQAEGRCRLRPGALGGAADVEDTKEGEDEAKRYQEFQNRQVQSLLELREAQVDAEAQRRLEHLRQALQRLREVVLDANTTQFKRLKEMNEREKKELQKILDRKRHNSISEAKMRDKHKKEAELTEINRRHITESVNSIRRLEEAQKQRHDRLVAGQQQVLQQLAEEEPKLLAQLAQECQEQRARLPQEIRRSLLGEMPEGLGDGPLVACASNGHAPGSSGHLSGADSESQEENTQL
PLCg1 inh: PLC-gamma1 enzyme inhibitors, primary screen, biochemical, fluorescence, purified enzyme. 1-phosphatidylinositol 4,5-bisphosphate phosphodiesterase gamma-1 (Homo sapiens), P19174. hit rate 0.84% among 370,000. AID 720700, 2013. fluorogenic substrate. inhibition, % at 12.2 µM; in the data active means inhibition above about 9.5%
TbMetRS inhib: T. brucei MetRS inhibitors, primary screen, biochemical, luminescence; purified T. brucei MetRS, ATP depletion, Kinase-Glo luminescence; inhibition, % at 11.9 µM; hit rate 0.4% among 360,000;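 active means inhibition above a per-plate cutoff of the control wells' mean inhibition plus 3 SD, cut at about 5.5% in these data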
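technique = Kinase-Glo luminescence, ATP depletion format | system = purified MetRS (methionyl-tRNA synthetase) enzyme from Trypanosoma brucei | timing = 15 min preincubation, 2 h reaction, all 25 °C | evaluation = percent inhibition versus plate control medians | dosing = single dose, 11.9 µM final nominal, 0.9% final DMSO | also added = substrates ATP, L-methionine and bulk Escherichia coli tRNA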
TbMetRS confirm: T. brucei MetRS inhibitors, confirmation, biochemical, luminescence | shares compounds with TbMetRS inhib | T. brucei MetRS enzyme, luminescence (ATP depletion) | inhibition, % at 11.9 µM | hit rate 93% among 1,400; in the data active means inhibition above about 7%
Jurkat tox: Jurkat T cell cytotoxicity, cytotoxicity control for T. brucei MetRS inhibitor project, luminescence, high throughput | shares compounds with TbMetRS inhib | Jurkat cells viability, ATP luminescence | inhibition, % at 8.3 µM | hit rate 12% among 1,400 | AID 624413, 2012; in the data active means inhibition above about 15%
TbMetRS FP orth: T. brucei MetRS inhibitors, orthogonal assay for T. brucei MetRS inhibitor project, biochemical, fluorescence polarization. shares compounds with TbMetRS inhib. purified T. brucei MetRS. inhibition, % at 11.9 µM. hit rate 44% among 1,400. AID 651607, 2012; in the data active means inhibition above about 17%
A number is an active result; n = inactive; x = no result shown.

SMILES | sPLA2-III inh | PLCb3 inh | PLCg1 inh | TbMetRS inhib | TbMetRS confirm | Jurkat tox | TbMetRS FP orth
O=C(CCCCCn1c(=S)[nH]c2ccc(Br)cc2c1=O)NCC1CCCO1 (stereo not given) | n | n | n | n | x | x | x
CC(C)[C@H](NC(=O)[C@@H](N)Cc1ccccc1)C(=O)N1CCC2CCN(Cc3ccccc3)CC21 (stereo not given in full) | n | n | n | x | x | x | x
O=C(O)c1ccc(CSc2nnc(COc3ccc(Cl)cc3Cl)o2)cc1 | n | n | n | 48 | 60 | n | 35
CC(=O)c1cc(-c2cnn(Cc3ccccc3)c2)c(=O)n2c1CCC2 | n | n | n | x | x | x | x
COc1cc(OC)cc(C(=O)NCC2CCN(C(=O)C(=O)c3cccs3)CC2)c1 | n | n | n | x | x | x | x
O=C(CSc1nnc2c(n1)[nH]c1ccccc12)NCc1ccccc1F | n | n | n | 6.5 | 44.5 | n | 27.4
O=C(COC(=O)C1CCN(c2ccc(C(F)(F)F)cn2)CC1)Nc1cccc(F)c1 | n | n | n | 6.0 | 19 | n | n
CC(O)CN1C(=O)C(CC(=O)Nc2ccc(Cl)cc2)SC1=Nc1ccccc1 (stereo not given) | x | x | x | 27 | 53 | n | 22
CCCCC(=O)NC(c1ccccc1)c1ccc2cccnc2c1O (stereo not given) | n | n | n | n | x | x | x
CCOC(=O)N[C@@H](Cc1cccnc1)C(=O)N1CCC[C@H]1C(=O)NC1CCCC1 | n | n | n | x | x | x | x
CCn1cnc2cc(NCc3cccc(OC)c3O)ccc21 | n | n | n | 18 | 36 | n | n
CC(C)c1[nH]nc2c1C(c1ccccc1)N(Cc1ccccc1)C2=O (stereo not given) | n | n | n | x | x | x | x
C=CCN1[C@H](C#N)[C@@H](c2ccc(Br)cc2)[C@H]1CO | n | n | n | x | x | x | x
N#CCC1(O)C(=O)Nc2ccccc21 (stereo not given) | n | n | n | x | x | x | x
O=C(NCCCCc1ccccc1)Nc1cccc(F)c1 | n | n | n | 11 | 44 | n | 35
O=C(N[C@@H](Cc1cccnc1)C(=O)N1CCC[C@H]1C(=O)NCc1ccccc1)c1ccc(Cl)c(Cl)c1 | n | n | n | x | x | x | x
Cc1cc(SCC(=O)N/N=C/c2ccc(O)cc2O)c(C)cc1Br | n | n | n | 52 | 92 | 41 | 75
COc1ccc(OCC(O)CNC(=O)Nc2ccc(F)cc2)cc1 (stereo not given) | n | n | n | 5.7 | 18 | n | n
Oc1ccc(Br)cc1CNc1cnc2ccccc2c1 | n | n | n | 11 | 15 | 40 | n
O=C(Nc1ccc(F)cc1)c1ccc(-n2cncn2)c([N+](=O)[O-])c1 | n | n | n | 34 | 48 | 22 | 28
COC(=O)[C@]12C[C@H](CC(=O)N3CCOCC3)C(=O)N(Cc3ccco3)C1=C[C@H](C(C)C)O[C@@H]2C1CC1 | n | n | n | x | x | x | x
COc1ccccc1NC(=S)Nc1ccc2cn[nH]c2c1 | n | n | n | 7.8 | n | n | n
COC(=O)CCN1CCSCCS1(=O)=O | n | n | n | x | x | x | x
O=C(CCC(=O)Nc1ccc(Cl)cc1Cl)NNC(=O)Nc1ccccc1 | n | n | n | 13 | 26 | n | n
O=C(Nc1cccc(Cl)c1)O[C@@H]1CC[C@@]23CCCN2C(=O)CCC[C@H]3C1 | n | n | n | x | x | x | x
Cc1ccc(C(C)C)c(OCC(O)CN2CCOCC2)c1 (stereo not given) | n | n | n | n | x | x | x
